Values after ≈ are worked out from the molar mass of the structure shown.
What was measured:
[1] = tested on: Entamoeba histolytica; experiment: Antiprotozoal activity measured as the conc for <[…]% inhibition of Entamoeba histolytica,; assay type: functional, organism-based
[2] = tested on: Entamoeba histolytica; experiment: Antiprotozoal activity measured as the conc for >95% inhibition of Entamoeba histolytica,; assay type: functional, organism-based
Outline: (§1)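 Protozoa grown 48 h (T. vaginalis in TYM 721, T. foetus in TYM 359, E. histolytica J 190 in modified Boeck Drbohlav medium, 37 °C) and pooled; 0.6 × 10^6 organisms into 10-mL tubes with drug 32 to 0.06 µg/mL, 48 h; inhibition scored microscopically against untreated controls as 100, >95, 95-25 or <25%.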

[3] = tested on: Epidermophyton floccosum; experiment: Antifungal activity against Epidermophyton floccosum, activity expressed as minimum inhibitory concentration (ug/mL); assay type: functional
[4] = tested on: Entamoeba histolytica; experiment: Antiprotozoal activity measured as the conc for 100% inhibition of Entamoeba histolytica,; assay type: functional, organism-based; outline: as §1
[5] = tested on: Entamoeba histolytica; experiment: Antiprotozoal activity measured as the conc for 95-[…]% inhibition of Entamoeba histolytica; assay type: functional, organism-based
[6] = tested on: Saccharomyces cerevisiae; experiment: Antifungal activity against Saccharomyces cerevisiae, activity expressed as minimum inhibitory concentration (ug/mL).; assay type: functional
[7] = tested on: Trichomonas vaginalis; experiment: Antiprotozoal activity measured as the conc for 100% inhibition of Trichomonas vaginalis; assay type: functional, organism-based; outline: as §1
[8] = tested on: Trichomonas vaginalis; experiment: Antiprotozoal activity measured as the conc for 95-[…]% inhibition of Trichomonas vaginalis; assay type: functional, organism-based
[9] = tested on: Trichomonas vaginalis; experiment: Antiprotozoal activity measured as the conc for <[…]% inhibition of Trichomonas vaginalis; assay type: functional, organism-based
[10] = tested on: Trichophyton benhamiae; experiment: Antifungal activity against Trichophyton mentagrophytes, activity expressed as minimum inhibitory concentration (ug/mL).; assay type: functional, Arthroderma benhamiae
[11] = tested on: Candida albicans; experiment: Antifungal activity against Candida albicans, activity expressed as minimum inhibitory concentration (ug/mL); assay type: functional
Outline: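 Tube dilution in Sabouraud's dextrose broth (ca. 3 mL/tube) at 37 °C; inoculum from 24-h yeast culture, 1:1000 in saline. Drug dissolved in Me2SO-EtOH (1:9), stock 3.2 mg/mL; twofold serial dilutions 32 to 0.06 µg/mL. Read after 48 h; MIC = lowest concentration with no visible growth.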

[12] = tested on: Bacteroides fragilis; experiment: Antibacterial activity against Bacteroides fragilis, activity expressed as […] inhibitory zone (mm, diameter); assay type: functional
Outline: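 Agar diffusion vs B. fragilis grown in thioglycolate broth: 0.05 mg drug per paper disk (stock 1 mg/mL, Me2SO-EtOH 1:9), brain-heart infusion agar seeded with 48-h culture at 1:100, anaerobic 37 °C, 24 h; zone diameter in mm.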

[13] = tested on: Saccharomyces cerevisiae; experiment: Antifungal activity against Saccharomyces cerevisiae, activity expressed as inhibitory zone (mm, diameter); assay type: functional
Outline: (§2)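 Yeast grown in Sabouraud's dextrose broth, 24-h culture seeded 1:100 into agar; paper disks carrying 0.05 mg drug (from 1 mg/mL stock in Me2SO-EtOH 1:9); 37 °C, read after 48 h as zone diameter (mm).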

[14] = tested on: Actinomyces israelii; experiment: Antibacterial activity against Actinomyces israelii, activity expressed as inhibitory zone (mm, diameter); assay type: functional
Outline: (§3)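 Agar diffusion: disks loaded with 0.05 mg drug (stock 1 mg/mL in Me2SO-EtOH 1:9) on brain-heart infusion agar seeded 1:100 with 48-h anaerobe culture grown in thioglycolate broth; incubated anaerobically at 37 °C for 24 h; zone diameter measured in mm.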

[15] = tested on: Clostridium novyi; experiment: Antibacterial activity against Clostridium novyi, activity expressed as inhibitory zone (mm, diameter); assay type: functional; outline: as §3
[16] = tested on: Candida albicans; experiment: Antifungal activity against Candida albicans, activity expressed as […] inhibitory zone (mm, diameter); assay type: functional; outline: as §2
[17] = tested on: Candida albicans; experiment: Antifungal activity against Candida albicans, activity expressed as minimum inhibitory concentration ([…]); assay type: functional
[18] = tested on: Epidermophyton floccosum; experiment: Antifungal activity against Epidermophyton floccosum, activity expressed as inhibitory zone (mm, diameter); assay type: functional
Outline: (§4)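 Dermatophytes grown in Sabouraud's dextrose broth, 4-5 day cultures seeded 1:100 into agar; disks with 0.05 mg drug (1 mg/mL stock, Me2SO-EtOH 1:9); grown and tested at 28 °C, zone diameter (mm) read after 48 h.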

[19] = tested on: Entamoeba histolytica; experiment: Antiprotozoal activity measured as the conc for <[…]% inhibition of Entamoeba histolytica; assay type: functional, organism-based
[20] = tested on: Cutibacterium acnes; experiment: Antibacterial activity against Propionibacterium acnes, activity expressed as inhibitory zone (mm, diameter); assay type: functional; outline: as §3
[21] = tested on: Saccharomyces cerevisiae; experiment: Antifungal activity against Saccharomyces cerevisiae, activity expressed as minimum inhibitory concentration ([…]).; assay type: functional
[22] = tested on: Tritrichomonas suis; experiment: Antiprotozoal activity measured as the conc for <[…]% inhibition of Trichomonas foetus; assay type: functional, organism-based
[23] = tested on: Streptococcus pyogenes; experiment: Antibacterial activity against Streptococcus pyogenes C, activity expressed as inhibitory zone (mm, diameter); assay type: functional; outline: as §3
[24] = tested on: Trichophyton benhamiae; experiment: Antifungal activity against Trichophyton mentagrophytes, activity expressed as inhibitory zone (mm, diameter); assay type: functional, Arthroderma benhamiae; outline: as §4
[25] = tested on: Trichophyton benhamiae; experiment: Antifungal activity against Trichophyton mentagrophytes, activity expressed as minimum inhibitory concentration ([…]).; assay type: functional, Arthroderma benhamiae
[26] = tested on: Epidermophyton floccosum; experiment: Antifungal activity against Epidermophyton floccosum, activity expressed as minimum inhibitory concentration ([…]); assay type: functional
[27] = tested on: Entamoeba histolytica; experiment: Antiprotozoal activity measured as the conc for 100% inhibition of Entamoeba histolytica; assay type: functional, organism-based
Outline: (§5)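 E. histolytica (J 190) grown 48 h at 37 °C in modified Boeck Drbohlav medium, pooled; 0.6 × 10^6 organisms inoculated into 10 mL medium with drug at 32 to 0.06 µg/mL, incubated 48 h.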

[28] = tested on: Tritrichomonas suis; experiment: Antiprotozoal activity measured as the conc for 100% inhibition of Trichomonas foetus; assay type: functional, organism-based; outline: as §1
[29] = tested on: Tritrichomonas suis; experiment: Antiprotozoal activity measured as the conc for 95-[…]% inhibition of Trichomonas foetus; assay type: functional, organism-based
[30] = tested on: Tritrichomonas suis; experiment: Antiprotozoal activity measured as the conc for >95% inhibition of Trichomonas foetus; assay type: functional, organism-based; outline: as §1
[31] = tested on: Trichomonas vaginalis; experiment: Antiprotozoal activity measured as the conc for >95% inhibition of Trichomonas vaginalis; assay type: functional, organism-based; outline: as §1
[32] = tested on: Candida albicans; experiment: Antifungal activity against Candida albicans, activity expressed as […] inhibitory zone (mm, diameter); QA is questionable activity; assay type: functional, organism-based
Outline: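 Agar diffusion on Sabouraud's dextrose agar seeded with 24-h yeast culture at 1:100 in agar; paper disks loaded with 0.05 mg drug (stock 1 mg/mL in Me2SO-EtOH 1:9). Incubated at 37 °C for 48 h; inhibition zone diameter measured in mm.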

[33] = tested on: Entamoeba histolytica; experiment: Antiprotozoal activity measured as the conc for >95% inhibition of Entamoeba histolytica; assay type: functional, organism-based; outline: as §5

SMILES | MIC [3] | Concentration [5] | MIC [6] | Concentration [7] | Concentration [8] | Concentration [9] | MIC [10] | MIC [11] | Inhibitory zone [12] | Inhibitory zone [13] | Inhibitory zone [14] | Inhibitory zone [15] | Inhibitory zone [16] | Inhibitory zone [18] | Concentration [19] | Concentration [22] | Concentration [27] | Concentration [30] | Concentration [31] | Concentration [33] | also measured
Clc1ccccc1C(c1ccccc1)(c1ccccc1)n1ccnc1 [CLOTRIMAZOLE] | 0.06 µg/mL (≈ 0.174 µM) | 8 µg/mL | 0.06 µg/mL (≈ 0.174 µM) | 32 µg/mL | 8 µg/mL | 4 µg/mL | 0.06 µg/mL (≈ 0.174 µM) | 4 µg/mL (≈ 11.6 µM) | – | – | – | – | – | – | – | – | – | – | – | – | Concentration [1]: 4 µg/mL; Concentration [2]: 16 µg/mL; Concentration [4]: 32 µg/mL
COc1ccc(C[C@H]2NC[C@H](O)[C@H]2OC(C)=O)cc1 [ANISOMYCIN] | 16 µg/mL (≈ 60.3 µM) | – | 0.25 µg/mL (≈ 0.942 µM) | – | – | – | 2 µg/mL (≈ 7.54 µM) | 4 µg/mL (≈ 15.1 µM) | 10 mm | 13 mm | – | – | – | – | – | – | – | – | – | – | –
COc1ccc(C(C)[C@H]2NC[C@H](O)[C@H]2OC(C)=O)cc1 (stereo partly specified) | – | – | – | – | – | 32 µg/mL | – | – | 24 mm | 0 mm | 0 mm | 8 mm | 0 mm | 0 mm | 32 µg/mL | 32 µg/mL | – | – | – | – | MIC [17]: > 32 µg/mL; Inhibitory zone [20]: 0 mm; MIC [21]: > 32 µg/mL; Inhibitory zone [23]: 0 mm; Inhibitory zone [24]: 0 mm; MIC [25]: > 32 µg/mL; MIC [26]: > 32 µg/mL
COc1ccc(C[C@H]2NC[C@H](O)[C@H]2OC(C)=O)cc1 | – | – | – | 2 µg/mL | 0.25 µg/mL | – | – | – | – | – | – | – | – | – | – | 0.25 µg/mL | 2 µg/mL | 1 µg/mL | 0.5 µg/mL | 1 µg/mL | Concentration [28]: 4 µg/mL; Concentration [29]: 0.5 µg/mL; Inhibitory zone [32]: Questionable activity
COc1ccc(C[C@H]2NC[C@H](O)[C@H]2OC(C)=O)cc1 (racemic) | – | 0.5 µg/mL | – | 2 µg/mL | 0.5 µg/mL | 0.25 µg/mL | – | – | – | – | – | – | – | – | 0.25 µg/mL | 1 µg/mL | 4 µg/mL | 2 µg/mL | 1 µg/mL | 2 µg/mL | Concentration [28]: 8 µg/mL
COc1cccc(C[C@H]2NC[C@H](O)[C@H]2OC(C)=O)c1 | – | – | – | 32 µg/mL | 8 µg/mL | 4 µg/mL | – | – | 10 mm | 0 mm | 10 mm | 15 mm | 0 mm | 8 mm | 8 µg/mL | 8 µg/mL | 32 µg/mL | 16 µg/mL | 16 µg/mL | 16 µg/mL | MIC ([3]; Epidermophyton floccosum, read-out: MIC): > 32 µg/mL; Inhibitory zone [20]: 12 mm; MIC ([6]; Saccharomyces cerevisiae, read-out: MIC): 8 µg/mL (≈ 30.2 µM); Inhibitory zone [23]: 0 mm; Inhibitory zone [24]: 10 mm; MIC ([10]; Trichophyton benhamiae, read-out: MIC): > 32 µg/mL; MIC ([11]; Candida albicans, read-out: MIC): > 32 µg/mL

From ChEMBL document CHEMBL1122441, “Structure-activity relationships of synthetic antibiotic analogues of anisomycin” (1983)
